Results as given in ChEMBL document CHEMBL4325832, “Novel Benzazole Derivatives Endowed with Potent Antiheparanase Activity” (J Med Chem, 2018).
Blank lines part the entries; values can stand above or below the compound they belong to. Calls of active or inactive are those of the source. The rule behind the calls is not given here.

Columns and labels:
U2OS [1] = assay: Inhibition of cell invasion in human U2OS cells at 1 uM after 24 hrs by SRB staining based matrigel invasion chamber assay relative to control; assay type: functional
How it was run: (§1)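 HT1080, U87MG and U2OS cells pretreated with compound in complete medium for 24 h, harvested, resuspended in serum-free medium and seeded at 2.5 × 10^4 cells/filter into Growth Factor Reduced Matrigel-coated Transwell upper chambers. Same concentration in both upper and lower chambers. After 24 h, invaded cells SRB-stained and counted under microscope at 40X-100X. Student's 2-tailed t test, P<0.05.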

U-87 MG [2] = assay: Inhibition of cell invasion in human U87MG cells at 1 uM after 24 hrs by SRB staining based matrigel invasion chamber assay relative to control; assay type: functional, U-87MG ATCC; how it was run: as §1
[3] = Antiproliferative activity against human CME1 cells after 72 hrs by cell counting analysis
A204 [4] = assay: Anti-invasive activity against human A204 cells after 24 hrs by SRB staining based matrigel invasion chamber assay; assay type: functional, cell-based
How it was run: (§2)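 CME-1 or A204 cells pretreated with drug in complete medium for 24 h, then resuspended in serum-free medium and placed in upper chamber of Growth Factor Reduced Matrigel-coated Transwells (1.2 × 10^5 CME-1 or 1.8 × 10^5 A204 cells/filter). Same drug concentration in both upper and lower chambers, 24 h. Invaded cells SRB-stained and counted microscopically. DMSO final 0.5% (CME-1) or 0.25% (A204).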

Homo sapiens [5] = organism: Homo sapiens; details: 1.5 uM
HT-1080 [6] = assay: Downregulation of HPSE1 mRNA expression in human HT1080 cells at 1 uM after 24 hrs by qPCR analysis; assay type: functional, cell-based
How it was run: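 HT1080 cells treated 24 h with compound at 1 μM. Total RNA extracted and reverse-transcribed. HPSE-1 mRNA quantified by real-time qPCR using the ΔΔCt method, […]. Expressed as percent of untreated cells.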

[7] = Antiproliferative activity against human CME1 cells assessed as inhibition of cell proliferation at 3.1 uM after 24 hrs by cell counting analysis relative to control; assay type: functional; design: scale not given: the % may be the effect or the level left
How it was run: (§3)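 CME-1 or A204 cells in RPMI plus 10% FBS, exposed to drug in DMSO or solvent alone for 24 h. Proliferation assessed by cell counting and expressed as percent inhibition versus control. DMSO final 0.5% (CME-1) or 0.25% (A204).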

U-87 MG [8] = assay: Antiproliferative activity against human U87MG cells after 3 days by SRB assay
A204 [9] = assay: Antiproliferative activity against human A204 cells after 72 hrs by cell counting analysis; details: A204, 72 h
U2OS [10] = assay: Antiproliferative activity against human U2OS cells after 3 days by SRB assay
HT-1080 [11] = assay: Antiproliferative activity against human HT1080 cells after 3 days by SRB assay
A204 [12] = details: Homo sapiens, 1.5 uM
Homo sapiens [13] = organism: Homo sapiens; assay: Anti-invasive activity against human CME1 cells after 24 hrs by SRB staining based matrigel invasion chamber assay; assay type: functional, cell-based; how it was run: as §2
A204 [14] = assay: Antiproliferative activity against human A204 cells assessed as inhibition of cell proliferation at 3.1 uM after 24 hrs by cell counting analysis relative to control; assay type: functional; design: scale not given: the % may be the effect or the level left; how it was run: as §3
HT-1080 [15] = assay: Inhibition of cell invasion in human HT1080 cells at 1 uM after 24 hrs by SRB staining based matrigel invasion chamber assay relative to control; assay type: functional; details: HT-1080, 24 h; how it was run: as §1
Heparanase = target: T1, Heparanase (Homo sapiens, UniProt Q9Y251); assay: Inhibition of recombinant HPSE GS3 (unknown origin) using fondaparinux as substrate incubated for 3 hrs in absence of light by WST1 based colorimetry
T1 sequence (Q9Y251 whole entry): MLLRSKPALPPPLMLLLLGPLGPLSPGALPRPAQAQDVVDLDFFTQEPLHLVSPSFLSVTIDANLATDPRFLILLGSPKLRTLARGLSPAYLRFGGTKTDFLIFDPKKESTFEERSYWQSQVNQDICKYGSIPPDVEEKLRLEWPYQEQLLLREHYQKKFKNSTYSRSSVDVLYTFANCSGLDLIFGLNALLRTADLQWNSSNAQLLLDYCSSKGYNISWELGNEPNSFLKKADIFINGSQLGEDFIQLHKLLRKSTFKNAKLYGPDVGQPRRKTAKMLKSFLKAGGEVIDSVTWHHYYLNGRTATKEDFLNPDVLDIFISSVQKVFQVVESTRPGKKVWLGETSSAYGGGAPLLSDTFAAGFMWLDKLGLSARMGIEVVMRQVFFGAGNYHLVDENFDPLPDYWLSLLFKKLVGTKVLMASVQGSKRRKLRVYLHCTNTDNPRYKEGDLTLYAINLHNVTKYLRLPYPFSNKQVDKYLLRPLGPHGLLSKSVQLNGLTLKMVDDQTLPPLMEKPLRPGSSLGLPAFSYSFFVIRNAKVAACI

U-87 MG [16] = assay: Inhibition of cell invasion in human U87MG cells at 10 uM after 24 hrs by SRB staining based matrigel invasion chamber assay relative to control; assay type: functional, U-87MG ATCC; how it was run: as §1
U2OS [17] = details: Homo sapiens, 10 uM
HT-1080 [18] = assay: Inhibition of cell invasion in human HT1080 cells at 10 uM after 24 hrs by SRB staining based matrigel invasion chamber assay relative to control; assay type: functional; how it was run: as §1
U2OS [19] = assay: Inhibition of cell invasion in human U2OS cells at 10 uM after 24 hrs by SRB staining based matrigel invasion chamber assay relative to control; details: read-out: INH

Structure (SMILES): COc1ccc(C(=O)Nc2ccc(CNc3ccc(-c4nc5ccccc5[nH]4)cc3F)cc2)cc1Br
- inhibition at 1 µM (U2OS [1]): 50 to 90%
- inhibition at 1 µM (U-87 MG [2]): 50 to 90%
- IC50 [3]: 3.9 µM
- Activity (A204 [4]): Dose-dependent effect
- inhibition (Homo sapiens [5]): inactive
- Activity (HT-1080 [6]): Active
- Activity [7]: 15%
- IC50 (U-87 MG [8]; Homo sapiens, U-87 MG, 72 h): 2.8 µM
- IC50 (A204 [9]): 3.4 µM
- IC50 (U2OS [10]; Homo sapiens, U2OS, 72 h): 1.7 µM
- IC50 (HT-1080 [11]; Homo sapiens, HT-1080, 72 h): 8.7 µM
- inhibition (A204 [12]): inactive
- Activity (Homo sapiens [13]): Dose-dependent effect
- Activity (A204 [14]): 5%
- inhibition at 1 µM (HT-1080 [15]): 50 to 90%

Structure (SMILES): COc1ccc(C(=O)Nc2ccc(CNc3ccc(-c4nc5cc(CC(=O)N[C@@H](CCCCN)C(=O)O)ccc5o4)cc3F)cc2)cc1Br
- IC50 (Heparanase): > 10 µM

Structure (SMILES): COc1ccc(C(=O)Nc2ccc(CNc3ccc(-c4nc5cc(CC(=O)N[C@@H](CCC(=O)O)C(=O)O)ccc5o4)cc3F)cc2)cc1Br
- inhibition at 10 µM (U-87 MG [16]): 50 to 90%
- inhibition (U2OS [17]): inactive
- IC50 (U-87 MG [8]; u-87mg atcc): Not Active
- IC50 (U2OS [10]; u2os): Not Active
- IC50 (HT-1080 [11]; ht-1080): Not Active
- inhibition at 10 µM (HT-1080 [18]; HT-1080, 24 h): 50 to 90%

Structure (SMILES): COc1ccc(C(=O)Nc2ccc(CNc3ccc(-c4nc5cc(CC(=O)NCC(=O)O)ccc5[nH]4)cc3F)cc2)cc1Br
- inhibition (U-87 MG [16]; U-87MG ATCC): inactive
- IC50 (Heparanase): 0.64 µM
- IC50 (U-87 MG [8]; u-87mg atcc): Not Active
- IC50 (U2OS [10]; u2os): Not Active
- inhibition at 10 µM (U2OS [19]): < 50%
- IC50 (HT-1080 [11]; ht-1080): Not Active
- inhibition (HT-1080 [18]): inactive

Structure (SMILES): COc1ccc(C(=O)Nc2ccc(CNc3ccc(-c4nc5ccccc5[nH]4)cc3)cc2)cc1Br
- inhibition at 1 µM (U2OS [1]): 50 to 90%
- inhibition at 1 µM (U-87 MG [2]): 50 to 90%
- Activity (HT-1080 [6]): inactive
- IC50 (U-87 MG [8]; Homo sapiens, U-87 MG, 72 h): 2.7 µM
- IC50 (U2OS [10]; Homo sapiens, U2OS, 72 h): 2.1 µM
- IC50 (HT-1080 [11]; Homo sapiens, HT-1080, 72 h): 3.1 µM
- inhibition at 1 µM (HT-1080 [15]): 50 to 90%

Further lines, results first:

- IC50 (Heparanase): > 10 µM
Structure (SMILES): COc1ccc(C(=O)Nc2ccc(CNc3ccc(-c4nc5cc(CC(=O)NCB(O)O)ccc5o4)cc3F)cc2)cc1Br

- IC50 (U-87 MG [8]; u-87mg atcc): Not Active
- IC50 (U2OS [10]; u2os): Not Active
- IC50 (HT-1080 [11]; ht-1080): Not Active
Structure (SMILES): COc1ccc(C(=O)Nc2ccc(CNc3ccc(-c4nc5cc(CC(=O)NCC(=O)O)ccc5o4)cc3F)cc2)cc1Br

- IC50 (Heparanase): > 10 µM
Structure (SMILES): COc1ccc(C(=O)Nc2ccc(CNc3ccc(-c4nc5cc(CC(=O)O)ccc5o4)cc3)cc2)cc1Br

- IC50 (Heparanase): > 10 µM
Structure (SMILES): COc1ccc(C(=O)Nc2ccc(CNc3ccc(-c4nc5cc(CC(=O)O)ccc5[nH]4)cc3)cc2)cc1Br
